Measured values from publication PMC8873552 (Chemical Science, 2021).

Assays:
[1] = system: A549 cell xenograft-bearing nude mice; assay: Intravenous therapy of xenograft mice; type: in vivo, mouse; conditions: 240 nmol; for survival: every three days for ten days; for tumor growth: every three days for ten days (four injections)
Summary of the method: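 Nude mice bearing A549 xenografts were injected intravenously every three days over ten days, four injections in total, at twice the intratumoral concentration. Comparison groups matched the intratumoral study. Tumour growth and body weight were monitored.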

[2] = system: A549 cell xenograft-bearing nude mice; assay: Intratumor therapy of xenograft mice; type: in vivo, mouse; conditions: intratumoral, 120 nmol
Summary of the method: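 Nude mice bearing A549 xenografts received intratumoral injections once daily for 12 days. Comparison groups were vehicle, the azide control, the phenyl-azide conjugate and free drug. Tumour growth, body weight and survival were monitored.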

[3] = In vivo drug release analysis; set-up: species or system mouse; conditions: two hours after intratumoral administration
Summary of the method: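 A549 xenograft-bearing nude mice were dosed intratumorally. Two hours later, tumour and urine extracts were analysed by RP-HPLC for intact prodrug and free drug.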

[4] = Reaction kinetics of acrolein–azide 1,3-dipolar cycloaddition; type: physicochemical

SMILES: CO[C@@]12[C@H](COC(N)=O)C3=C(C(=O)C(C)=C(N)C3=O)N1C[C@@H]1N[C@@H]12 [MMC, mitomycin C]
- body weight ([1]; every three days): the body weight loss was very drastic
- survival [1]: could not survive before the fourth injection
- tumor growth [1]: significantly inhibited tumor growth
- inflammation ([1]; tenth day of treatment): inflammation in the tail area
- body weight ([2]; every day for 12 days): more body weight loss
- survival ([2]; every day for 12 days): survived less than five days after treatment
- tumor growth ([2]; every day for 12 days): significantly inhibits tumor growth
- inflammation and ADRs ([2]; post-treatment day 4): inflammation on the whole body
- compound detected in tumor extract [3]: the free drug could not be detected from the tumor
- compound detected in urine extract [3]: the secreted MMC drug was present in the urine

SMILES: CC(C)c1cccc(C(C)C)c1N=[N+]=[N-] [Compound 1d, 2,6-diisopropylphenyl azide]
- second-order rate constant (k), formation of 4-formyl-1,2,3-triazole 4d ([4]; formation of 4d): 0.00095 M⁻¹ s⁻¹
- second-order rate constant (k), reaction with acrolein to give heterocycle 6 ([4]; formation of heterocycle 6): 0.00633 M⁻¹ s⁻¹
- rate ratio, formation of heterocycle 6 versus 4-formyl-1,2,3-triazole 4d ([4]; times faster): 6.6 times
- rate constant ratio, 1d to heterocycle 6 versus 1a to triazoline 3a ([4]; times higher): 9.7 times

SMILES: Cc1cc(C(C)C)c(N=[N+]=[N-])c(C(C)C)c1 [Compound 9, 4-methyl-2,6-diisopropyl-phenyl azide]
- tumor size ([1]; by two weeks): 800 mm^3
- survival [1]: survived less than three weeks after treatment
- tumor growth [1]: does not have any effect
- survival ([2]; every day for 12 days): survived less than twelve days after treatment
- tumor growth ([2]; every day for 12 days): does not retard the tumor growth
- tumor size ([2]; in two weeks): 900 mm^3

SMILES: [N-]=[N+]=Nc1ccccc1 [Compound 1a, phenyl azide]
- second-order rate constant (k), reaction with acrolein to give triazoline 3a ([4]; formation of triazoline 3a): 0.00065 M⁻¹ s⁻¹
